According to ChEMBL document CHEMBL3593173, “Discovery of novel N-(5-(tert-butyl)isoxazol-3-yl)-N'-phenylurea analogs as potent FLT3 inhibitors and evaluation of their activity against acute myeloid leukemia in vitro and in vivo” (Bioorg Med Chem, 2015):
pIC50: −log10 of the molar value. In brackets after ≈: the same amount, converted by molar mass. Activity calls are given as the source filed them. The rule behind the calls is not given here.

Experiments:
[1] = AUC (0 to 24 hrs) in Sprague-Dawley rat at 30 mg/kg, po after 15 mins to 24 hrs by HPLC method; type: ADME, organism-based; parameters: dose 30 mg/kg, time < 24 hr, route oral; conditions: in vivo
Summary of the method: (§1)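 Sprague–Dawley rats (n = 3) fasted overnight, then given a single 30 mg/kg oral gavage dose in 25% PEG400, 5% DMSO and 70% distilled water. Heparinized blood was drawn at 15 min, 30 min, 1, 2, 4, 6, 12 and 24 h, and plasma was separated by centrifugation. Plasma levels were measured by liquid–liquid extraction and HPLC.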

A549 = assay: Growth inhibition of human A549 cells incubated for 72 hrs by MTT assay; type: functional, cell-based; conditions: A549, 72 h
Summary of the method: (§2)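 Non-leukemia lines were grown in RPMI 1640 or DMEM with 10% FBS at 37 °C in 5% CO₂. Cells were seeded at 2–5 × 10³ per well and incubated 24 h, then treated with diluted inhibitors for 72 h. MTT was added for 2–4 h, formazan was dissolved in DMSO, and OD was read at 570 nm to derive IC50.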

U-251 = assay: Growth inhibition of human U251 cells incubated for 72 hrs by MTT assay; type: functional, cell-based; conditions: U-251, 72 h; summary of the method: as §2
HepG2 = assay: Growth inhibition of human HepG2 cells incubated for 72 hrs by MTT assay; type: functional, cell-based; conditions: HepG2, 72 h; summary of the method: as §2
MV4-11 [2] = assay: Induction of apoptosis in human MV4-11 cells assessed as early apoptotic cells level at 100 nM incubated for 48 hrs by Annexin V-FITC labeling based flow cytometry (reference value: 3.54%); type: functional
MV4-11 [3] = assay: Induction of apoptosis in human MV4-11 cells incubated for 48 hrs by Annexin V-FITC labeling based flow cytometry; type: functional, cell-based
MV4-11 [4] = assay: Antitumor activity against FLT3-ITD bearing human MV4-11 cells xenografted in NOD-SCID mouse assessed as tumor growth inhibition at 10 mg/kg/day, po; type: functional; conditions: MV4-11, po, read-out: TGI
Summary of the method: (§3)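 MV4-11 cells in exponential growth were washed three times in serum-free medium, resuspended at 1 × 10⁸ cells/mL and injected subcutaneously into NOD-SCID mice aged 5–6 weeks. At 100–200 mm³, tumors were randomized into 4 groups of 6. Dosing was 10, 30 or 60 mg/kg/d, or vehicle (25% PEG400 plus 5% DMSO in water), by oral gavage once daily. Tumor volume was measured every 3 days, and body weight and toxicity signs were monitored.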

MV4-11 [5] = assay: Antitumor activity against FLT3-ITD bearing human MV4-11 cells xenografted in NOD-SCID mouse assessed as induction of complete tumor regression at 60 mg/kg/day, po; type: functional, organism-based; summary of the method: as §3
MV4-11 [6] = assay: Induction of apoptosis in human MV4-11 cells assessed as late apoptotic cells level at 1 nM incubated for 48 hrs by Annexin V-FITC labeling based flow cytometry (reference value: 6.61%); type: functional
MV4-11 [7] = assay: Induction of apoptosis in human MV4-11 cells assessed as necrotic cells level at 100 nM incubated for 48 hrs by Annexin V-FITC labeling based flow cytometry (reference value: 3.76%); type: functional
[8] = Solubility in EtOH solution; type: physicochemical
MV4-11 [9] = assay: Induction of apoptosis in FLT3-ITD bearing human MV4-11 cells xenografted in NOD-SCID mouse at 60 mg/kg/day, po qd for 7 days by TUNEL assay
MV4-11 [10] = assay: Antitumor activity against FLT3-ITD bearing human MV4-11 cells xenografted in NOD-SCID mouse assessed as tumor growth inhibition at 30 mg/kg/day, po; type: functional; conditions: MV4-11, po, read-out: TGI; summary of the method: as §3
[11] = Solubility in MeOH solution; type: physicochemical
MV4-11 [12] = assay: Antitumor activity against FLT3-ITD bearing human MV4-11 cells xenografted in orally dosed NOD-SCID mouse assessed as tumor growth inhibition; type: functional, organism-based; summary of the method: as §3
[13] = Solubility in SPSS; type: physicochemical
U-937 = assay: Growth inhibition of human U937 cells incubated for 72 hrs by MTT assay; type: functional, cell-based; conditions: U-937, 72 h
Summary of the method: (§4)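 Leukemia cells were grown with 10% FBS at 37 °C in 5% CO₂; MV4-11 was kept in IMDM. Cells were seeded at 1–4 × 10⁴ per well, and an equal volume of medium containing increasing inhibitor concentrations was added. MTT was added for 2–4 h, formazan was dissolved in DMSO, and OD was read at 570 nm to derive IC50.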

MV4-11 [14] = assay: Induction of apoptosis in human MV4-11 cells assessed as necrotic cells level at 1 nM incubated for 48 hrs by Annexin V-FITC labeling based flow cytometry (reference value: 3.76%); type: functional
Mus musculus [15] = assay: Toxicity in FLT3-ITD bearing human MV4-11 cells xenografted NOD-SCID mouse assessed as induction of toxicity signs at 10 to 60 mg/kg/day, po; type: organism-based; conditions: in vivo; summary of the method: as §3
K562 = assay: Growth inhibition of human K562 cells incubated for 72 hrs by MTT assay; type: functional, cell-based; conditions: K562, 72 h; summary of the method: as §4
[16] = Clearance in Sprague-Dawley rat at 30 mg/kg, po after 15 mins to 24 hrs by HPLC method; type: ADME, organism-based; conditions: in vivo; summary of the method: as §1
MV4-11 [17] = assay: Cytotoxicity against human MV4-11 cells incubated for 72 hrs by MTT assay; type: functional, cell-based; conditions: MV4-11, 72 h; summary of the method: as §4
MV4-11 [18] = assay: Induction of apoptosis in human MV4-11 cells assessed as early apoptotic cells level at 10 nM incubated for 48 hrs by Annexin V-FITC labeling based flow cytometry (reference value: 3.54%); type: functional
Rattus norvegicus = assay: Volume of distribution at steady state in Sprague-Dawley rat at 30 mg/kg, po after 15 mins to 24 hrs by HPLC method; type: ADME, organism-based; conditions: in vivo; summary of the method: as §1
MV4-11 [19] = assay: Induction of apoptosis in human MV4-11 cells assessed as viable cells at 100 nM incubated for 48 hrs by Annexin V-FITC labeling based flow cytometry (reference value: 86.1%); type: functional; conditions: MV4-11, 48 h, read-out: Activity
[20] = Cmax in Sprague-Dawley rat at 30 mg/kg, po after 15 mins to 24 hrs by HPLC method; type: ADME, organism-based; parameters: dose 30 mg/kg, route oral; conditions: in vivo; summary of the method: as §1
HCT-116 = assay: Growth inhibition of human HCT116 cells incubated for 72 hrs by MTT assay; type: functional, cell-based; conditions: HCT-116, 72 h; summary of the method: as §2
MV4-11 [21] = assay: Growth inhibition of FLT3-ITD bearing human MV4-11 cells incubated for 72 hrs by MTT assay; type: functional, cell-based; conditions: MV4-11, 72 h; summary of the method: as §4
[22] = Apparent half life in Sprague-Dawley rat at 30 mg/kg, po after 15 mins to 24 hrs by HPLC method; type: ADME, organism-based; conditions: in vivo, read-out: t1/2(app) (converted); summary of the method: as §1
[23] = Solubility in PBS solution; type: physicochemical
MCF7 = assay: Growth inhibition of human MCF7 cells incubated for 72 hrs by MTT assay; type: functional, cell-based; conditions: MCF7, 72 h; summary of the method: as §2
MV4-11 [24] = assay: Induction of apoptosis in human MV4-11 cells assessed as viable cells at 1 nM incubated for 48 hrs by Annexin V-FITC labeling based flow cytometry (reference value: 86.1%); type: functional; conditions: MV4-11, 48 h, read-out: Activity
MV4-11 [25] = assay: Induction of apoptosis in human MV4-11 cells assessed as necrotic cells level at 10 nM incubated for 48 hrs by Annexin V-FITC labeling based flow cytometry (reference value: 3.76%); type: functional
[26] = Solubility in water; type: physicochemical
[27] = Growth inhibition of human A875 cells incubated for 72 hrs by MTT assay; type: functional, cell-based; conditions: A875, 72 h; summary of the method: as §2
MV4-11 [28] = assay: Effect on FLT3 protein expression in human MV4-11 cells at 1 to 100 nM incubated for 2 hrs by Western blotting method; type: cell-based; conditions: mv4-11, 2 h, 0.1 µM
Summary of the method: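 MV4-11 cells were treated with increasing concentrations for 2 h at 37 °C, washed in ice-cold PBS and lysed in RIPA buffer with 1% protease cocktail. Lysates were cleared at 13,000 rpm for 15 min at 4 °C, run on 5–10% polyacrylamide gels and transferred to PVDF. Blots were probed with anti-FLT3, anti-p-FLT3 and anti-β-actin, then an HRP secondary antibody.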

Jurkat = assay: Growth inhibition of human Jurkat cells incubated for 72 hrs by MTT assay; type: functional, cell-based; summary of the method: as §4
MV4-11 [29] = assay: Inhibition of cell proliferation of FLT3-ITD bearing human MV4-11 cells xenografted in NOD-SCID mouse assessed as reduction in Ki67-positive cells in tumor tissues at 60 mg/kg/day, po qd for 7 days by immunohistochemistry; type: functional, organism-based
Summary of the method: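 NOD-SCID mice bearing subcutaneous MV4-11 xenografts were dosed at 60 mg/kg/d by oral gavage, once daily. Tumors were harvested 7 days later. Proliferation was scored by Ki67 immunostaining and apoptosis by TUNEL staining.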

Mus musculus [30] = assay: Toxicity in FLT3-ITD bearing human MV4-11 cells xenografted NOD-SCID mouse assessed as induction of body weight loss at 10 to 60 mg/kg/day, po; type: organism-based; conditions: in vivo; summary of the method: as §3
MV4-11 [31] = assay: Induction of apoptosis in human MV4-11 cells assessed as late apoptotic cells level at 10 nM incubated for 48 hrs by Annexin V-FITC labeling based flow cytometry (reference value: 6.61%); type: functional
[32] = Growth inhibition of human PANC1 cells incubated for 72 hrs by MTT assay; type: functional, cell-based; conditions: PANC-1, 72 h; summary of the method: as §2
THP-1 = assay: Growth inhibition of human THP1 cells incubated for 72 hrs by MTT assay; type: functional, cell-based; conditions: THP-1, 72 h; summary of the method: as §4
MV4-11 [33] = assay: Induction of apoptosis in human MV4-11 cells assessed as late apoptotic cells level at 100 nM incubated for 48 hrs by Annexin V-FITC labeling based flow cytometry (reference value: 6.61%); type: functional
MV4-11 [34] = assay: Induction of apoptosis in human MV4-11 cells assessed as early apoptotic cells level at 1 nM incubated for 48 hrs by Annexin V-FITC labeling based flow cytometry (reference value: 3.54%); type: functional
MV4-11 [35] = assay: Induction of apoptosis in human MV4-11 cells assessed as viable cells at 10 nM incubated for 48 hrs by Annexin V-FITC labeling based flow cytometry (reference value: 86.1%); type: functional; conditions: MV4-11, 48 h, read-out: Activity

COc1ccn2cc(-c3ccc(NC(=O)Nc4cc(C(C)(C)C)on4)cc3)nc2c1
AUC(0-t) at 24 h [1]: 14300 ng·h/mL
pIC50 (A549): 5.25
pIC50 (U-251): < 4.70
pIC50 (HepG2): < 4.70
Activity (MV4-11 [2]): 6.88%
Activity (MV4-11 [3]): Dose-dependent effect
inhibition in vivo at 10 mg/kg/day (MV4-11 [4]): 51%
Activity (MV4-11 [5]): Active
Activity (MV4-11 [6]): 12.1%
Activity (MV4-11 [7]): 15.3%
solubility [8]: 3150 µg/mL (≈ 7770 µM)
Activity (MV4-11 [9]): Active
inhibition in vivo at 30 mg/kg/day (MV4-11 [10]): 87%
solubility [11]: 7460 µg/mL (≈ 18400 µM)
TGI (MV4-11 [12]): Dose-dependent effect
solubility [13]: 1.47 µg/mL (≈ 3.63 µM)
pIC50 (U-937): < 4.70
Activity (MV4-11 [14]): 5.34%
Activity (Mus musculus [15]): Non-toxic
pIC50 (K562): < 4.70
CL/F [16]: 33.5 mL/min/kg
pIC50 (MV4-11 [17]): 8.55
Activity (MV4-11 [18]): 7.42%
Vdss (Rattus norvegicus): 14.12 L/kg
viability at 0.1 µM (MV4-11 [19]): 54.8%
Cmax [20]: 3290 ng/mL
pIC50 (HCT-116): < 4.70
pIC50 (MV4-11 [21]): 8.52
half-life [22]: 4.86 h
solubility [23]: 36.6 µg/mL (≈ 90.3 µM)
pIC50 (MCF7): < 4.70
viability at 0.001 µM (MV4-11 [24]): 78.7%
Activity (MV4-11 [25]): 10.8%
solubility [26]: 304 µg/mL (≈ 749 µM)
pIC50 [27]: < 4.70
Activity (MV4-11 [28]): Non-toxic
pIC50 (Jurkat): < 4.70
inhibition (MV4-11 [29]): Active
Activity (Mus musculus [30]): Non-toxic
Activity (MV4-11 [31]): 18.6%
pIC50 [32]: < 4.70
pIC50 (THP-1): 5.47
Activity (MV4-11 [33]): 23%
Activity (MV4-11 [34]): 3.86%
viability at 0.01 µM (MV4-11 [35]): 63.2%

CC(C)(C)c1cc(NC(=O)Nc2ccc(-c3nc4ccccc4o3)cc2)no1
pIC50 (MV4-11 [17]): 7.08

CC(C)(C)c1cc(NC(=O)Nc2ccc(-c3cn4ncccc4n3)cc2)no1
pIC50 (MV4-11 [17]): 7.23
